The results in this text go back to ChEMBL document CHEMBL1687770, “Activity of a trisubstituted pyrrole in inhibiting sporozoite invasion and blocking malaria infection” (2010).

Assay [1] concerns Plasmodium berghei. The experiment in a line: Antimalarial activity against Plasmodium berghei NK65 infected in human HepG2 cells assessed as inhibition of transformation of sporozoites into liver stage at 10 uM treated 3 hrs after infection measured 40 hrs after drug washout. Type of assay: functional, organism-based. A digest of the protocol: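 Compound at 10 μM was added to HepG2 cultures 3 h after P. berghei NK65 sporozoite addition. Liver stages were detected at 40 h p.i. by MAb 2E6/FITC immunofluorescence and counted. Compared with untreated wells by t test. At least three experiments, in duplicate.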

For assay [2], the system named is Plasmodium berghei. The assay is described as follows: Antimalarial activity against Plasmodium berghei NK65 infected in human HepG2 cells assessed as reduction of liver stage parasites level treated for 12 hrs measured 40 hrs after drug washout. It counts as functional, organism-based. Put shortly:
(§1)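 P. berghei NK65 sporozoites from mosquito salivary glands (5 × 10⁴/well) added to HepG2 cells seeded the day before in DMEM/10% FCS, with compound at 0.5, 2 or 10 μM. At 12 h p.i. the medium was replaced with compound-free medium. Liver stages at 40 h p.i. were stained with MAb 2E6 and FITC anti-mouse IgG and counted by fluorescence microscopy. At least three experiments, each in duplicate.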

Assay [3] has as its system Plasmodium berghei. The experiment in a line: Antimalarial activity against PbPKG knockout Plasmodium berghei NK65 infected in human HepG2 cells assessed as reduction of liver stage parasites level treated before infection measured 40 hrs after drug washout. Type of assay: functional, organism-based.
For assay [4], the system named is Plasmodium berghei. The experiment in a line: Antimalarial activity against Plasmodium berghei NK65 infected in human HepG2 cells assessed as reduction of liver stage parasites level at 2 uM treated for 12 hrs measured 40 hrs after drug washout. Type of assay: functional, organism-based. Put shortly: as §1
Assay [5] concerns Plasmodium berghei. The assay is described as follows: Antimalarial activity against PbPKG knockout Plasmodium berghei NK65 infected in human HepG2 cells assessed as reduction of liver stage parasites level treated for 3 hrs measured 40 hrs after drug washout. It counts as functional, organism-based.
For assay [6], the system named is Plasmodium berghei. The experiment in a line: Inhibition of Plasmodium berghei NK65 motility up to 10 uM after 2 hrs. Type of assay: functional, organism-based. Put shortly: (§2)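 Gliding assay. Slides were coated with anti-CSP MAb 3D11 (10 μg/ml). P. berghei NK65 sporozoites (1 × 10⁴/well) were added with compound at 0.5, 2 or 10 μM in DMEM with 3% BSA and incubated 2 h at 37°C. Wells were fixed with paraformaldehyde and blocked. Trails were stained with biotinylated 3D11 and streptavidin-FITC.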

For assay [7], the system named is Plasmodium berghei. The experiment in a line: Antimalarial activity against Plasmodium berghei NK65 infected in human HepG2 cells assessed as inhibition of sporozoite invasion after 1 hr. It counts as functional. Put shortly:
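HepG2 cells were infected with P. berghei NK65 sporozoites (5 × 10⁴/well) with compound at 0.5, 2 or 10 μM for 1 h at 37°C. Cells were fixed with 4% paraformaldehyde and double-stained to tell intracellular from extracellular sporozoites. Intracellular sporozoites were counted.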

Assay [8] deals with Plasmodium yoelii. The assay is described as follows: Antimalarial activity against Plasmodium yoelii 17XNL infected in Swiss-Webster mouse liver assessed as reduction liver-stage infection at 50 mg/kg, ip administered 15 mins before infection measured up to 22 days. The arrangement: dose 50 mg/kg. Type of assay: functional, organism-based. Put shortly:
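Female Swiss-Webster mice (6–8 weeks, n = 3) received one ip dose of 50 mg/kg in PBS, or PBS alone, before iv infection with P. yoelii 17XNL sporozoites (1 × 10⁴/mouse). The prepatent period was followed by daily Giemsa-stained blood smears.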

The subject of assay [9] is Plasmodium yoelii. The experiment in a line: Antimalarial activity against Plasmodium yoelii infected in Swiss-Webster mouse liver assessed as reduction of parasite burden at 50 mg/kg, ip administered 15 mins before infection measured up to 22 days relative to PBS treated group. The following applies: route intraperitoneal.
Assay [10] has as its system Plasmodium berghei. The experiment in a line: Antimalarial activity against Plasmodium berghei NK65 infected in human HepG2 cells assessed as inhibition of transformation of sporozoites into liver stage at 10 uM treated for 3 hrs measured 40 hrs after drug washout. It counts as functional, organism-based. A digest of the protocol:
(§3)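 HepG2 cells were infected with P. berghei NK65 sporozoites (5 × 10⁴/well) in the presence of compound. The compound-containing medium was removed 3 h after infection. Liver stages at 40 h p.i. were immunostained with MAb 2E6 and FITC secondary, then counted by fluorescence microscopy. At least three experiments, in duplicate.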

Assay [11] has as its system Plasmodium berghei. The assay is described as follows: Antimalarial activity against Plasmodium berghei NK65 infected in human HepG2 cells assessed as reduction of liver stage parasites level at 2 uM treated for 3 hrs measured 40 hrs after drug washout. Type of assay: functional, organism-based. A digest of the protocol:
as §3

Assay [12] deals with Plasmodium berghei. The assay is described as follows: Antimalarial activity against Plasmodium berghei ANKA infected through mosquito bite in C57BL/6 mouse liver assessed as increase of average prepatent period at 50 mg/kg, ip administered first dose 15 mins before infection and second and third doses given 6 hrs and 12 hrs postinfection measured up to 22 days (reference value: 2.66 +/- 0.57 days). The following applies: route intraperitoneal.

For assay [13], the system named is Plasmodium berghei. The assay is described as follows: Antimalarial activity against Plasmodium berghei NK65 assessed as reduction of number of complex trails up to 10 uM relative to untreated control. It counts as functional. The arrangement: scale not given: the % may be the effect or the level left. Put shortly:
as §2

In assay [14] the test system is Plasmodium yoelii. The experiment in a line: Antimalarial activity against Plasmodium yoelii 17XNL infected in Swiss-Webster mouse liver assessed as prevention of appearance of blood-stage parasites at 50 mg/kg, ip administered first dose 15 mins before infection and second and third doses given 6 hrs and 12 hrs postinfection measured up to 22 days. The arrangement: dose 50 mg/kg. Type of assay: functional, organism-based. A digest of the protocol:
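Female Swiss-Webster mice (6–8 weeks, n = 10) were given 50 mg/kg ip in PBS, or PBS alone. Doses were given 15 min before iv injection of P. yoelii 17XNL sporozoites (5 × 10³/mouse), then at 6 h and 12 h p.i. Blood-stage parasites were checked daily on Giemsa-stained smears for up to 3 weeks.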

The subject of assay [15] is Plasmodium yoelii. The experiment in a line: Antimalarial activity against Plasmodium yoelii 17XNL infected in Swiss-Webster mouse liver assessed as reduction of parasite burden at 50 mg/kg, ip administered 15 mins before infection measured up to 22 days relative to PBS treated group. Type of assay: functional. The note with it: route intraperitoneal.

Activity calls are given as the source filed them. No cut-off for these calls is given here. Where only a bound is given, the exact number is not on record here.

As for `CN1CCC(c2cc(-c3ccncc3)c(-c3ccc(F)cc3)[nH]2)CC1`, the inhibition entry in the assay with Plasmodium berghei [1] and with Plasmodium berghei [6] was “inactive” each time. Besides, the Activity entry was “Dose dependent effect” in the assay on Plasmodium berghei [2] and 50% in the assay on Plasmodium berghei [13]. Moreover, the result with Plasmodium berghei [3] was inactive. For the same compound, the result with Plasmodium berghei [4], with Plasmodium berghei [5], in the assay with Plasmodium yoelii [8], in the assay on Plasmodium berghei [11] and in the assay on Plasmodium yoelii [14] was Active. Further, the INH with Plasmodium berghei [7] was >1 µM. In addition, the “fold change (FC)” value in the assay with Plasmodium yoelii [9] and in the assay with Plasmodium yoelii [15] was >1000 throughout. Further, the inhibition entry in the assay with Plasmodium berghei [10] was “Active”. Moreover, the Time in the assay on Plasmodium berghei [12] is 5.33 days.
